Measurements taken from ChEMBL document CHEMBL1132560, “N-Substituted 2-(2,6-dinitrophenylamino)propanamides: novel prodrugs that release a primary amine via nitroreduction and intramolecular cyclization” (J Med Chem, 1999).

Columns and labels:
[1] = 4-methoxyaniline yield was measured from 8 fold reduced forms of compound at pH 7.4
How it was run: (§1)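 Anaerobic aqueous solutions with 0.5 M 2-propanol were γ-irradiated to deliver a set number of molar equiv of reducing species (e⁻aq, (CH₃)₂C•OH), at room temperature. pH 7.4 runs used 0.01 M phosphate, pH 4.0 runs 0.01 M formate. […] Released 4-methoxyaniline was quantified by C-18 HPLC with diode-array detection.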

[2] = 4-methoxyaniline yield was measured from 4 fold reduced forms of compound at pH 7.4; how it was run: as §1
[3] = system: UV4; experiment: Compound's concentration to reduce plating efficiency of UV4 cells to 10% controls under aerobic conditions of 20% oxygen; type: functional
How it was run: (§2)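 UV4 cells were grown to early plateau phase in spinner flasks and resuspended in fresh medium. Cells and drug in medium were pre-gassed for 1 h with 5% CO₂ in air (20% O₂) or in N₂. Cells at 10⁶/mL were then exposed for 1 h with continuous gassing and assayed clonogenically. C₁₀ is the concentration giving 10% surviving fraction; hypoxic selectivity is the ratio of aerobic to N₂ C₁₀. Mean ± SEM of 3 experiments.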

[4] = system: UV4; experiment: Compound concentration to reduce plating efficiency of UV4 cells to 10% controls under aerobic conditions of 20% oxygen to that under […]; type: functional; how it was run: as §2
[5] = system: SK-OV-3; experiment: Cytotoxicity on SKOV3 cell growth (reduce cell number by 50%).; type: functional, cell-based; conditions: Homo sapiens
How it was run: (§3)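 Cells in αMEM with 5% FBS plus penicillin/streptomycin were seeded per well at 200 (AA8), 300 (UV4), 75 (EMT6) or 600 (SKOV3) cells and grown 24 h. Drugs came from DMSO stocks (final DMSO <1%), pH 7.4. Exposure was aerobic for 4 h, followed by washing, 4–5 days further growth and methylene blue staining. IC₅₀ was set as 50% growth inhibition relative to same-plate controls. Mean ± SEM of 3–5 experiments.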

[6] = system: CHO-AA8; experiment: Cytotoxicity on AA8 cell growth (reduce cell number by 50%).; type: functional, cell-based; conditions: Cricetulus griseus; how it was run: as §3
[7] = system: UV4; experiment: Cytotoxicity on UV4 cell growth (reduce cell number by 50%).; type: functional, cell-based; conditions: Cricetulus griseus; how it was run: as §3
[8] = system: EMT6; experiment: Cytotoxicity on EMT6 cell growth (reduce cell number by 50%).; type: functional, cell-based; conditions: Mus musculus; how it was run: as §3
[9] = 4-methoxyaniline yield was measured from 4 fold reduced forms of compound at pH 4; how it was run: as §1
[10] = 4-methoxyaniline yield was measured from 8 fold reduced forms of compound at pH 4; how it was run: as §1
[11] = 4-methoxyaniline yield was measured from 8 fold reduced forms of compound at 4; how it was run: as §1
[12] = 4-methoxyaniline yield was measured from 4 fold reduced forms of compound at 4; how it was run: as §1

Structure (SMILES)	Release [1]	Release [2]	C10 [3]	C10 [4]	IC50 [5]	IC50 [6]	IC50 [7]	IC50 [8]	Release [9]	Release [10]	other results
COc1ccc(NC(=O)C(C)Nc2c([N+](=O)[O-])cc(C(=O)NCCN(C)C)cc2[N+](=O)[O-])cc1 (stereo unspecified)	89%	89%									
COc1cc2cc(C(=O)N3CC(CCl)c4c3cc(NC(=O)C(C)Nc3c([N+](=O)[O-])cc(C(=O)NCCN(C)C)cc3[N+](=O)[O-])c3ccccc43)[nH]c2c(OC)c1OC (stereo unspecified)			490 nM	1.8 air/N2	87 nM	95 nM	53 nM	41 nM			
COc1ccc(NC(=O)C(C)(C)Nc2c([N+](=O)[O-])cc(C(=O)NCCO)cc2[N+](=O)[O-])cc1	90%	90%									
COc1ccc(NC(=O)CN(C)c2c([N+](=O)[O-])cc(C(=O)NCCO)cc2[N+](=O)[O-])cc1									80%	100%	
COc1ccc(NC(=O)C(C)Nc2c([N+](=O)[O-])cc(C(=O)NCC(O)CO)cc2[N+](=O)[O-])cc1 (stereo unspecified)	92%	92%									
COc1ccc(NC(=O)CNc2c([N+](=O)[O-])cc(C(=O)NCCO)cc2[N+](=O)[O-])cc1	69%	69%							83%	83%	
COc1ccc(NC(=O)C(C)Nc2c([N+](=O)[O-])cc(C(=O)NCCO)cc2[N+](=O)[O-])cc1 (stereo unspecified)	77%	77%									Release [11]: 97%; Release [12]: 97%
COc1ccc(NC(=O)C(C)N(C)c2c([N+](=O)[O-])cc(C(=O)NCCO)cc2[N+](=O)[O-])cc1 (stereo unspecified)									80%	94%	
CC(Nc1c([N+](=O)[O-])cc(C(=O)NCCN(C)C)cc1[N+](=O)[O-])C(=O)Nc1ccc(N(CCCl)CCCl)cc1 (stereo unspecified)			2100 nM	1.3 air/N2	1300 nM	10500 nM	3000 nM	1300 nM			
COc1cc2cc(C(=O)N3CC(CCl)c4c3cc(N)c3ccccc43)[nH]c2c(OC)c1OC (stereo unspecified)			3.4 nM	1.1 air/N2	1 nM	0.46 nM	0.29 nM	0.27 nM			
